Article PMC7203960 (ACS Omega, 2020)

What was measured:
[1] = tested on: SW1990; test: CellTiter-Glo luminescent cell viability assay, SW1990; type: cell-based; conditions: Homo sapiens, SW1990, 72 h, read-out: IC50 SW1990
Procedure, shortened: (§1)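 AsPC1 and SW1990 human pancreatic cancer cells were obtained from ATCC and grown in RPMI with FBS, penicillin 100 IU/mL and streptomycin 100 μg/mL at 37 °C in 5% CO2. Compounds were made up as 100 mM DMSO stocks and diluted to 0.1 mM in sterile PBS. Cells were seeded at 1500 cells/well, held 24 h, then treated 72 h. Viability was read by CellTiter-Glo luminescence, in triplicate.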

[2] = CellTiter-Glo luminescent cell viability assay, non-cancerous cell line MRC5; type: cell-based; conditions: human, MRC5 cells (non-cancerous cell line)
Procedure, shortened: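 Test compounds were made up as 100 mM DMSO stocks and diluted to 0.1 mM in sterile PBS. Cells were seeded at 1500 cells/well in 384-well plates and held 24 h before 72 h exposure. Viability was read by CellTiter-Glo luminescence on a microplate reader.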

[3] = tested on: AsPC1; test: CellTiter-Glo luminescent cell viability assay, AsPC1; type: cell-based; conditions: Homo sapiens, ASPC1, 72 h, read-out: IC50 AsPC1
Procedure, shortened: as §1

[4] = Radical scavenging activity by DPPH method
Procedure, shortened: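 DPPH (1.6 mg in 50 mL DMSO), 1.5 mL, was mixed with 1.5 mL of test compound at 100 μg/mL. The mixture stood 45 min at ambient temperature in the dark, then absorbance was read at 517 nm. Blank DPPH solution served as control. Scavenging % was computed from control and sample absorbances, in triplicate.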

IC50 [1] | IC50 [3] | IC50 ([4]; read-out: IC50 (DPPH radical scavenging), DPPH method) | SMILES | IC50 at 72 h [2] | % scavenging (DPPH) ([4]; 100 μg/mL, 45 min incubation, absorbance at 517 nm, triplicate)
35.1 ± 1.78 µM | 39.3 ± 4.44 µM |  | Nc1ccn([C@@H]2O[C@H](CO)[C@@H](O)C2(F)F)c(=O)n1 [gemcitabine] | 54.17 ± 0.2 µM | 
 |  | 170 µM | O=C1O[C@H]([C@@H](O)CO)C(O)=C1O [AA, ascorbic acid] |  | 88.75 ± 0.89%
